Experimental data taken from ChEMBL document CHEMBL1275408, “A chemical genomic screen in Saccharomyces cerevisiae reveals a role for diphthamidation of translation elongation factor 2 in inhibition of protein synthesis by sordarin” (2008).
Calls of active or inactive are those of the source. The calls are words filed in the database; no cut-off is given here.

How the values were obtained:
Saccharomyces cerevisiae [1] = assay: Antifungal activity against Saccharomyces cerevisiae BY4741 harboring PUF3 YLL013C mutant gene by spectrophotometry; format: functional
How it was run: (§1)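 Haploid MATa BY4741 KanMX4 deletion strains pinned from frozen stocks into YPD + G418 (150 mg/liter), grown 3 days at 28°C to confluence, then pin-replicated into SC liquid with no drug or sordarin derivative GM193663 (2 ng/ml sensitivity; 62.5 ng/ml resistance). 28°C, OD595 read every 24 h for 5 days; growth scored relative to wild type on same plate and to untreated mutant.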

Saccharomyces cerevisiae [2] = assay: Antifungal activity against Saccharomyces cerevisiae BY4741 harboring RAD28 YDR030C mutant gene by spectrophotometry; format: functional; how it was run: as §1
Saccharomyces cerevisiae [3] = assay: Antifungal activity against Saccharomyces cerevisiae BY4741 harboring ATP1 YBL099W mutant gene assessed as reduction in fungal growth at 2 ng/ml by spectrophotometry; format: functional, organism-based
How it was run: (§2)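 Haploid BY4741 KanMX4 deletion strains pre-grown in YPD with G418 (150 mg/liter) for 3 days at 28°C. They were then pin-replicated into liquid SC with sordarin derivative GM193663 at 2 ng/ml, or without drug. Plates were incubated at 28°C and OD595 read every 24 h for 5 days. Growth was scored against wild type on the same plate and against the drug-free mutant. Hits were retested at least in duplicate.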

Saccharomyces cerevisiae [4] = assay: Antifungal activity against Saccharomyces cerevisiae BY4741 harboring CPR6 YLR216C mutant gene by spectrophotometry; format: functional
How it was run: (§3)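 Screen of BY4741 KanMX4 deletion strains pre-grown 3 days at 28°C in YPD with G418 (150 mg/liter), then pinned into liquid SC containing GM193663. The sensitivity screen used 2 ng/ml; the resistance screen used 62.5 ng/ml, with validation at 62.5, 125 and 500 ng/ml. OD595 was read every 24 h over 5 days at 28°C. Growth was scored relative to wild type and to drug-free controls. Retests were at least in duplicate.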

Saccharomyces cerevisiae [5] = assay: Antifungal activity against Saccharomyces cerevisiae BY4741 harboring RPS18A YDR450W mutant gene by spectrophotometry; format: functional; how it was run: as §1
Saccharomyces cerevisiae [6] = assay: Antifungal activity against Saccharomyces cerevisiae BY4741 harboring ADE4 YMR300C mutant gene by spectrophotometry; format: functional; how it was run: as §3
Saccharomyces cerevisiae [7] = assay: Antifungal activity against Saccharomyces cerevisiae BY4741 harboring deletion mutation in dph2 gene at 300 to 500 ng/ml after 24 hrs by liquid growth assay; format: functional
Saccharomyces cerevisiae [8] = assay: Antifungal activity against Saccharomyces cerevisiae BY4741 harboring MIP1 YOR330C mutant gene by spectrophotometry; format: functional; how it was run: as §3
Saccharomyces cerevisiae [9] = assay: Antifungal activity against Saccharomyces cerevisiae BY4741 harboring COQ1 YBR003W mutant gene by spectrophotometry; format: functional; how it was run: as §3
Saccharomyces cerevisiae [10] = assay: Antifungal activity against Saccharomyces cerevisiae BY4741 harboring deletion mutation in dph2 gene at 100 ng/ml by plate assay; format: functional, organism-based
How it was run: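 Spot test on solid SC glucose plates with or without 100 ng/ml sordarin. Drops of 10^5 cells plus 10-fold serial dilutions of each dph deletion strain were spotted alongside the parental strain. Plates were incubated at 28°C for 6 days and imaged every 24 h.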

Saccharomyces cerevisiae [11] = assay: Antifungal activity against Saccharomyces cerevisiae BY4741 harboring SER1 YOR184W mutant gene by spectrophotometry; format: functional; how it was run: as §1
Saccharomyces cerevisiae [12] = assay: Antifungal activity against Saccharomyces cerevisiae BY4741 harboring BEM2 YER155C mutant gene by spectrophotometry; format: functional; how it was run: as §3
Saccharomyces cerevisiae [13] = assay: Antifungal activity against Saccharomyces cerevisiae BY4741 harboring ARO3 YDR035W mutant gene by spectrophotometry; format: functional; how it was run: as §3
Saccharomyces cerevisiae [14] = assay: Antifungal activity against Saccharomyces cerevisiae BY4741 harboring YDL063C mutation in unknown gene by spectrophotometry; format: functional; how it was run: as §1
Saccharomyces cerevisiae [15] = assay: Antifungal activity against Saccharomyces cerevisiae BY4741 harboring CUE1 YMR264W mutant gene by spectrophotometry; format: functional; how it was run: as §3
Saccharomyces cerevisiae [16] = assay: Antifungal activity against Saccharomyces cerevisiae BY4741 harboring QRI5 YLR204W mutant gene by spectrophotometry; format: functional; how it was run: as §1
Saccharomyces cerevisiae [17] = assay: Antifungal activity against Saccharomyces cerevisiae BY4741 harboring YHR151C mutation in unknown gene by spectrophotometry; format: functional
How it was run: (§4)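 Deletion strains from the nonessential haploid MATa BY4741 collection (KanMX4 replacement) were grown in YPD with G418 at 28°C for 3 days, then pinned into liquid SC with or without sordarin derivative GM193663 (2 ng/ml for sensitivity, 62.5 ng/ml for resistance). Cultures were kept at 28°C and read at OD595 every 24 h for 5 days. Growth was scored against wild type on the same plate and against the drug-free control. Hits were retested at least in duplicate.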

Saccharomyces cerevisiae [18] = assay: Antifungal activity against Saccharomyces cerevisiae BY4741 harboring YCL042W mutation by spectrophotometry; format: functional; how it was run: as §1
Saccharomyces cerevisiae [19] = assay: Antifungal activity against Saccharomyces cerevisiae BY4741 harboring SPS1 YDR523C mutant gene assessed as reduction in fungal growth at 2 ng/ml by spectrophotometry; format: functional, organism-based
How it was run: (§5)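 Deletion strains (BY4741 background) pre-grown 3 days at 28°C in YPD + G418 (150 mg/liter), then pin-replicated into SC liquid containing 2 ng/ml GM193663 or no drug. 28°C, OD595 every 24 h over 5 days; growth scored against wild type on same plate and against drug-free mutant control; hits retested at least in duplicate at 2 ng/ml.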

Saccharomyces cerevisiae [20] = assay: Antifungal activity against Saccharomyces cerevisiae BY4741 harboring YDR008C mutation by spectrophotometry; format: functional; how it was run: as §1
Saccharomyces cerevisiae [21] = assay: Antifungal activity against Saccharomyces cerevisiae BY4741 harboring GGC1 YDL198C mutant gene by spectrophotometry; format: functional; how it was run: as §3
Saccharomyces cerevisiae [22] = assay: Antifungal activity against Saccharomyces cerevisiae BY4741 harboring TOK1 YJL093C mutant gene by spectrophotometry; format: functional; how it was run: as §1
Saccharomyces cerevisiae [23] = assay: Antifungal activity against Saccharomyces cerevisiae BY4741 harboring CNM67 YNL225C mutant gene assessed as reduction in fungal growth at 2 ng/ml by spectrophotometry; format: functional, organism-based; how it was run: as §2
Saccharomyces cerevisiae [24] = assay: Antifungal activity against Saccharomyces cerevisiae BY4741 harboring YER184C mutation in unknown gene by spectrophotometry; format: functional; how it was run: as §4
Saccharomyces cerevisiae [25] = assay: Antifungal activity against Saccharomyces cerevisiae BY4741 harboring YSC83 YHR017W mutant gene by spectrophotometry; format: functional; how it was run: as §4
Saccharomyces cerevisiae [26] = assay: Antifungal activity against Saccharomyces cerevisiae BY4741 harboring QRI7 YDL104C mutant gene by spectrophotometry; format: functional; how it was run: as §1
Saccharomyces cerevisiae [27] = assay: Antifungal activity against Saccharomyces cerevisiae BY4741 harboring ECM3 YOR092W mutant gene by spectrophotometry; format: functional; how it was run: as §3
Saccharomyces cerevisiae [28] = assay: Antifungal activity against Saccharomyces cerevisiae BY4741 harboring YGR228W mutation in unknown gene by spectrophotometry; format: functional; how it was run: as §4
Saccharomyces cerevisiae [29] = assay: Antifungal activity against Saccharomyces cerevisiae BY4741 harboring DPH1 YIL103W mutant gene by spectrophotometry; format: functional; how it was run: as §3
Saccharomyces cerevisiae [30] = assay: Antifungal activity against Saccharomyces cerevisiae BY4741 harboring FMP35 YIL157C mutant gene by spectrophotometry; format: functional; how it was run: as §3
Saccharomyces cerevisiae [31] = assay: Antifungal activity against Saccharomyces cerevisiae BY4741 harboring MRP20 YDR405W mutant gene by spectrophotometry; format: functional; how it was run: as §3
Saccharomyces cerevisiae [32] = assay: Antifungal activity against Saccharomyces cerevisiae BY4741 harboring DPH5 YLR172C mutant gene by spectrophotometry; format: functional; how it was run: as §3
Saccharomyces cerevisiae [33] = assay: Antifungal activity against Saccharomyces cerevisiae BY4741 harboring SSQ1 YLR369W mutant gene assessed as reduction in fungal growth at 2 ng/ml by spectrophotometry; format: functional, organism-based; how it was run: as §5

Q: For `CO[C@H]1[C@@H](O)[C@H](O)[C@H](OC[C@@]23C[C@@H]4[C@H](C)CC[C@H]4[C@@]4(C=O)CC2C=C(C(C)C)[C@@]34C(=O)O)O[C@@H]1C` [SORDARIN], which MIC (Saccharomyces cerevisiae [1]) is on record?
A: Its MIC is over 0.5 µg/mL.

Q: And the MIC (Saccharomyces cerevisiae [2])?
A: Its MIC is over 0.5 µg/mL.

Q: And the Activity (Saccharomyces cerevisiae [3])?
A: Its Activity is “Active”.

Q: And the MIC (Saccharomyces cerevisiae [4])?
A: Its MIC is over 0.125 µg/mL.

Q: And the MIC (Saccharomyces cerevisiae [5])?
A: The MIC was over 0.0625 µg/mL.

Q: And the MIC (Saccharomyces cerevisiae [6])?
A: The MIC was over 0.5 µg/mL.

Q: And the Activity (Saccharomyces cerevisiae [7])?
A: The Activity was 50%.

Q: And the MIC (Saccharomyces cerevisiae [8])?
A: Its MIC is over 0.5 µg/mL.

Q: And the MIC (Saccharomyces cerevisiae [9])?
A: Its MIC is over 0.5 µg/mL.

Q: What about the MIC (Saccharomyces cerevisiae [10]) of the same compound?
A: The MIC was “inactive”.

Q: And the MIC (Saccharomyces cerevisiae [11])?
A: Its MIC is over 0.5 µg/mL.

Q: And the MIC (Saccharomyces cerevisiae [12])?
A: Its MIC is over 0.5 µg/mL.

Q: What about the MIC (Saccharomyces cerevisiae [13]) of the same compound?
A: Its MIC is over 0.5 µg/mL.

Q: And the MIC (Saccharomyces cerevisiae [14])?
A: Its MIC is over 0.125 µg/mL.

Q: What about the MIC (Saccharomyces cerevisiae [15]) of the same compound?
A: Its MIC is over 0.0625 µg/mL.

Q: And the MIC (Saccharomyces cerevisiae [16])?
A: Its MIC is over 0.125 µg/mL.

Q: And the MIC (Saccharomyces cerevisiae [17])?
A: The MIC was over 0.5 µg/mL.

Q: What about the MIC (Saccharomyces cerevisiae [18]) of the same compound?
A: The MIC was over 0.125 µg/mL.

Q: What about the Activity (Saccharomyces cerevisiae [19]) of the same compound?
A: Its Activity is “Active”.

Q: What about the MIC (Saccharomyces cerevisiae [20]) of the same compound?
A: Its MIC is over 0.5 µg/mL.

Q: What about the MIC (Saccharomyces cerevisiae [21]) of the same compound?
A: The MIC was over 0.5 µg/mL.

Q: What about the MIC (Saccharomyces cerevisiae [22]) of the same compound?
A: The MIC was over 0.125 µg/mL.

Q: What about the Activity (Saccharomyces cerevisiae [23]) of the same compound?
A: Its Activity is “Active”.

Q: And the MIC (Saccharomyces cerevisiae [24])?
A: The MIC was over 0.125 µg/mL.

Q: And the MIC (Saccharomyces cerevisiae [25])?
A: The MIC was over 0.5 µg/mL.

Q: What about the MIC (Saccharomyces cerevisiae [26]) of the same compound?
A: Its MIC is over 0.125 µg/mL.

Q: What about the MIC (Saccharomyces cerevisiae [27]) of the same compound?
A: Its MIC is over 0.125 µg/mL.

Q: And the MIC (Saccharomyces cerevisiae [28])?
A: The MIC was over 0.5 µg/mL.

Q: What about the MIC (Saccharomyces cerevisiae [29]) of the same compound?
A: Its MIC is over 0.5 µg/mL.

Q: What about the MIC (Saccharomyces cerevisiae [30]) of the same compound?
A: The MIC was over 0.5 µg/mL.

Q: What about the MIC (Saccharomyces cerevisiae [31]) of the same compound?
A: Its MIC is over 0.5 µg/mL.

Q: And the MIC (Saccharomyces cerevisiae [32])?
A: Its MIC is over 0.5 µg/mL.

Q: And the Activity (Saccharomyces cerevisiae [33])?
A: Its Activity is “Active”.
